Test results as given in ChEMBL document CHEMBL4014343 (J Med Chem, 2017).
Values after ≈ are worked out from the molar mass of the structure shown.

Tests used:
MCF7 = test: Antiproliferative activity against human MCF7 cells after 3 days by SRB assay; assay type: functional, cell-based; conditions: Homo sapiens, MCF7, 72 h
[1] = Solubility of the compound in water by spectrophotometric method; assay type: physicochemical
Outline: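 Ethanol standard solutions define absorbance maxima; aqueous solubility then quantified spectrophotometrically at that maximum by calibration.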

[2] = Antiproliferative activity against human LXFL 529L cells after 3 days by SRB assay; assay type: functional, cell-based
[3] = molecular target: Cyclin-dependent kinase 2/cyclin E1 (Homo sapiens, UniProt P24941); test: Inhibition of full length human C-terminal His6-tagged CDK2/N-terminal GST-tagged CyclinE expressed in baculovirus infected sf21 cells after 10 mins in presence of [gamma32P]ATP by beta counting method
[4] = molecular target: Cyclin-dependent kinase 1/cyclin B1 (Homo sapiens, UniProt P06493); test: Inhibition of full length human C-terminal His6-tagged CDK1/N-terminal GST-tagged CyclinB expressed in baculovirus infected sf21 cells after 10 mins in presence of [gamma32P]ATP by beta counting method; assay type: cell-based
CDK2/Cyclin A2 = CDK2/Cyclin A2 (Homo sapiens, UniProt P24941); test: Inhibition of full length human C-terminal His6-tagged CDK2/N-terminal GST-tagged CyclinA expressed in baculovirus infected sf21 cells after 10 mins in presence of [gamma32P]ATP by beta counting method
CDK6/cyclin D3 = CDK6/cyclin D3 (Homo sapiens, UniProt Q00534); test: Inhibition of full length human N-terminal His6-tagged CDK6/N-terminal GST-tagged CyclinD3 expressed in sf21 cells after 10 mins in presence of [gamma32P]ATP by beta counting method
[5] = molecular target: Glycogen synthase kinase-3 beta (Homo sapiens, UniProt P49841); test: Inhibition of recombinant GSK3beta (unknown origin) after 10 mins in presence of [gamma32P]ATP by beta counting method
Outline: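 Recombinant kinase with 0.4 μCi [γ-32P]ATP per vial, 10 min at 30 °C; spotted on P81 paper, washed in 0.75% phosphoric acid, counted by β-scintillation. IC50 by linear regression versus solvent control; duplicates, ≥3 independent experiments.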

Cyclin-dependent kinase 1/cyclin B1, sequence (P06493 whole entry): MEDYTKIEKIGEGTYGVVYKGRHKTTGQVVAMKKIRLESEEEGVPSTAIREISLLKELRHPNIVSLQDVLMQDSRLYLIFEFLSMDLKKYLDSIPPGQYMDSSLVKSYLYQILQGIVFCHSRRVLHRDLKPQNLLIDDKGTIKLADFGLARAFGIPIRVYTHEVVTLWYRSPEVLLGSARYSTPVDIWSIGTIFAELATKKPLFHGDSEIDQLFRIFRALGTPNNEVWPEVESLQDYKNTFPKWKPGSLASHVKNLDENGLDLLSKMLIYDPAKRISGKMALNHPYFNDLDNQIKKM
Cyclin-dependent kinase 1/cyclin B1, sequence (P14635 whole entry, further chain): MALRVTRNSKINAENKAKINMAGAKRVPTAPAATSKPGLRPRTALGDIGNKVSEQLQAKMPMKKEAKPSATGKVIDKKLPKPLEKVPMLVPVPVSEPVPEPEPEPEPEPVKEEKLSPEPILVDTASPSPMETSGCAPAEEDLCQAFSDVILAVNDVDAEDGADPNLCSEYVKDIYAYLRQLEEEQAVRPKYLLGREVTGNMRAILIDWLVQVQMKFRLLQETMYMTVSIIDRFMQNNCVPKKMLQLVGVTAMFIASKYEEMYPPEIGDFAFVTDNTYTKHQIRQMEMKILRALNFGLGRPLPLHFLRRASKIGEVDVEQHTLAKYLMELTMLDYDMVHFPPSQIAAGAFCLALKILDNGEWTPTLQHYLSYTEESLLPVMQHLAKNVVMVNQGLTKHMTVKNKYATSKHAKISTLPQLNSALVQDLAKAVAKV
CDK6/cyclin D3, sequence (P30281 whole entry): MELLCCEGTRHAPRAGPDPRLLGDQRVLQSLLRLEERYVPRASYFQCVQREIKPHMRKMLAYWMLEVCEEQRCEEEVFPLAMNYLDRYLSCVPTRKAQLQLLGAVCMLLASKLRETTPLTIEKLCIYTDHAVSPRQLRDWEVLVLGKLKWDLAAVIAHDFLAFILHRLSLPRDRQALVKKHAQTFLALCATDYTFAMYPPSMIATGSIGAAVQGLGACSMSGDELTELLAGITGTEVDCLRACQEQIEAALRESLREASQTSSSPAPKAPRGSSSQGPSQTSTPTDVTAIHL
CDK6/cyclin D3, sequence (Q00534 whole entry): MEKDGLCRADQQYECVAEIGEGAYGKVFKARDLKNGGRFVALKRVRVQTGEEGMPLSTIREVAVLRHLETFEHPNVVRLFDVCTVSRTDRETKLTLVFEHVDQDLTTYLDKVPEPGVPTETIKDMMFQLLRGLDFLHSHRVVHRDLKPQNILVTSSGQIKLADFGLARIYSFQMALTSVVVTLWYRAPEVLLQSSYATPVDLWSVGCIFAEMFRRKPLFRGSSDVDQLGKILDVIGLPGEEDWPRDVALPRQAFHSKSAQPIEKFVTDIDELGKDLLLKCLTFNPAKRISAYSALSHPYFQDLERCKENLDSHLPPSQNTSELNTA
Glycogen synthase kinase-3 beta, sequence (P49841 whole entry): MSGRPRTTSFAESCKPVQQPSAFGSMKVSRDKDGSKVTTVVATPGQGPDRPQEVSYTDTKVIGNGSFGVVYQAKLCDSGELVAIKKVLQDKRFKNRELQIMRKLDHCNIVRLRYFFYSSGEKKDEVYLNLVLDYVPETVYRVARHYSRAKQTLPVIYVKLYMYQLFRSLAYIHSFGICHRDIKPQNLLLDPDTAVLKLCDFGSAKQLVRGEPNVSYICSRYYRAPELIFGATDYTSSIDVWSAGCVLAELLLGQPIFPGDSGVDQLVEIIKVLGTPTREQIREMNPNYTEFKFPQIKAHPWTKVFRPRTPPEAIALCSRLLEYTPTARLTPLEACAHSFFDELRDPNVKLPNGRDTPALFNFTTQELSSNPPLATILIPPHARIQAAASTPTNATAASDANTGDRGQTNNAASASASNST

Work on `O=C1Nc2ccccc2/C1=C1/Nc2ccc(O)cc2/C1=N\O` yielded an IC50 (MCF7) of 3600 nM and a solubility [1] of 2.7 µg/mL (≈ 9.21 µM).

`COc1ccc2c(c1)/C(=C1/Nc3ccccc3/C1=N\OCC(O)CO)C(=O)N2` (stereo not drawn) showed an IC50 (MCF7) of 300 nM, an IC50 ([2]; Homo sapiens, LXFL 529L, 72 h) of 530 nM and a solubility [1] of 50 µg/mL (≈ 131 µM). It also gave an IC50 [3] of 43 nM.

For `CN(C)c1ccc(NCCO/N=C2/C(=C3/C(=O)Nc4ccccc43)Nc3ccccc32)cc1`, the IC50 ([2]; Homo sapiens, LXFL 529L, 72 h) was 5100 nM and the solubility [1] was 1.4 µg/mL (≈ 3.19 µM).

Work on `Cc1ccc2c(c1)/C(=C1/Nc3ccccc3/C1=N\OCCO[C@@H]1O[C@H](CO)[C@@H](O)[C@H](O)[C@H]1O)C(=O)N2` yielded an IC50 (MCF7) of 1500 nM, an IC50 ([2]; Homo sapiens, LXFL 529L, 72 h) of 2000 nM and a solubility [1] of 2 µg/mL (≈ 4.02 µM). It also gave an IC50 [4] greater than 10000 nM, an IC50 (CDK2/Cyclin A2) of 9300 nM and an IC50 [3] of 920 nM. The IC50 (CDK6/cyclin D3) was 1650 nM and the IC50 [5] was 290 nM.

In the case of `O=C1Nc2ccc(C(=O)O)cc2/C1=C1/Nc2ccc(C(=O)O)cc2C1=O`, the IC50 (MCF7) is reported as greater than 100000 nM and the solubility [1] is reported as 0.6 µg/mL (≈ 1.71 µM).

Compound `COc1ccc2c(c1)/C(=C1/Nc3ccccc3/C1=N\O)C(=O)N2` has an IC50 [4] of 910 nM, an IC50 (CDK2/Cyclin A2) of 210 nM and an IC50 [3] of 54 nM. It also gave an IC50 (CDK6/cyclin D3) of 160 nM and an IC50 [5] of 90 nM.

`CC(C)C[C@H](NC(=O)[C@H](Cc1ccccc1)NC(=O)c1cnccn1)B(O)O` [BORTEZOMIB] gave an IC50 (MCF7) of 25 nM.

For `O=C1Nc2ccccc2/C1=C1/Nc2ccccc2/C1=N\OCCC(O)CO` (stereo not drawn), the IC50 ([2]; Homo sapiens, LXFL 529L, 72 h) was 650 nM, the solubility [1] was 3 µg/mL (≈ 8.21 µM) and the IC50 [3] was 230 nM.

In the case of `COc1ccc2c(c1)/C(=C1\Nc3ccccc3\C1=N/OCCO[C@@H]1O[C@H](CO)[C@@H](O)[C@H](O)[C@H]1O)C(=O)N2`, the IC50 (MCF7) is reported as 700 nM, the IC50 ([2]; Homo sapiens, LXFL 529L, 72 h) is reported as 1100 nM and the solubility [1] is reported as 50 µg/mL (≈ 97.4 µM). It also gave an IC50 [4] of 5580 nM, an IC50 (CDK2/Cyclin A2) of 840 nM and an IC50 [3] of 90 nM. For the same compound, the IC50 (CDK6/cyclin D3) was 410 nM and the IC50 [5] was 100 nM.

Work on `O=C1Nc2ccccc2/C1=C1/Nc2ccc(O)cc2C1=O` yielded an IC50 (MCF7) of 10700 nM and a solubility [1] of 7.3 µg/mL (≈ 26.2 µM).

`Nc1ccc2c(c1)C(=O)/C(=C1/C(=O)Nc3ccccc31)N2` showed an IC50 (MCF7) of 7600 nM.

`COc1ccc2c(c1)/C(=C1/Nc3ccccc3/C1=N\OCCN1CCN(C)CC1)C(=O)N2` showed an IC50 ([2]; Homo sapiens, LXFL 529L, 72 h) of 1200 nM and a solubility [1] of 400 µg/mL (≈ 923 µM).

With `CCO/N=C1/C(=C2/C(=O)Nc3ccccc32)Nc2ccccc21` the IC50 ([2]; Homo sapiens, LXFL 529L, 72 h) was 7600 nM.

`CN1CCN(CCO/N=C2/C(=C3/C(=O)Nc4ccccc43)Nc3ccccc32)CC1` showed an IC50 (MCF7) of 800 nM, an IC50 ([2]; lxfl 529l) of 860 nM and a solubility [1] of 2 µg/mL (≈ 4.96 µM).

Work on `CN(C)CCNC(=O)c1ccc2c(c1)C(=O)/C(=C1/C(=O)Nc3ccccc31)N2` yielded an IC50 (MCF7) of 5430 nM and a solubility [1] of 16.1 µg/mL (≈ 42.8 µM).

For `COc1ccc2c(c1)/C(=C1/Nc3ccccc3/C1=N\OCCN1CCN(C)CC1)C(=O)N2.Cl`, the IC50 (MCF7) was 890 nM and the solubility [1] was greater than 25000 µg/mL.

For `O=C1Nc2ccccc2/C1=C1/Nc2ccccc2/C1=N\OCCO[C@@H]1O[C@H](CO)[C@@H](O)[C@H](O)[C@H]1O`, the solubility [1] was 30 µg/mL (≈ 62.1 µM), the IC50 [4] was greater than 10000 nM and the IC50 (CDK2/Cyclin A2) was no less than 10000 nM. For the same compound, the IC50 [3] was 1700 nM, the IC50 (CDK6/cyclin D3) was 1350 nM and the IC50 [5] was 810 nM.

Work on `O=C1Nc2ccccc2/C1=C1/Nc2ccc(C(=O)O)cc2/C1=N\O` yielded a solubility [1] of less than 1 µg/mL.

`O=C1Nc2ccccc2/C1=C1/Nc2ccccc2/C1=N\OCCCC(O)CO` (stereo not drawn) showed an IC50 ([2]; Homo sapiens, LXFL 529L, 72 h) of 560 nM and a solubility [1] of 2 µg/mL (≈ 5.27 µM).

In the case of `CN1CCN(C(=O)c2ccc3c(c2)C(=O)/C(=C2/C(=O)Nc4ccccc42)N3)CC1`, the IC50 (MCF7) is reported as 17900 nM and the solubility [1] is reported as 23.9 µg/mL (≈ 61.5 µM).

Compound `CN1CCN(c2ccc(NC(=O)c3ccc4c(c3)C(=O)/C(=C3/C(=O)Nc5ccccc53)N4)cc2)CC1` has an IC50 (MCF7) of 10000 nM and a solubility [1] of 4.2 µg/mL (≈ 8.76 µM).

For `O=C1Nc2ccccc2/C1=C1/Nc2ccccc2/C1=N\OCCCCO`, the IC50 ([2]; Homo sapiens, LXFL 529L, 72 h) was 2600 nM and the solubility [1] was 0.1 µg/mL (≈ 0.286 µM).

Compound `O=C1Nc2ccc(O)cc2/C1=C1/Nc2ccccc2/C1=N\OCCO[C@@H]1O[C@H](CO)[C@@H](O)[C@H](O)[C@H]1O` has an IC50 ([2]; Homo sapiens, LXFL 529L, 72 h) of 1200 nM and a solubility [1] of 5 µg/mL (≈ 10 µM).

Work on `COc1ccc2c(c1)C(=O)/C(=C1/C(=O)Nc3ccc(OC)cc31)N2` yielded an IC50 (MCF7) of 6000 nM.

In the case of `O=C1Nc2ccccc2/C1=C1/Nc2ccc(C(=O)O)cc2C1=O`, the solubility [1] is reported as 278 µg/mL (≈ 908 µM).

Compound `O=C1Nc2ccccc2/C1=C1/Nc2ccc([N+](=O)[O-])cc2C1=O` has a solubility [1] of less than 0.1 µg/mL.
